Experimental data: PMC7548052 (Molecular Diversity, 2020)

Assays:
Type in all cases: cell-based
MCF-7 = assay: Anticancer screening, MTT assay, 72 h; settings: Homo sapiens, MCF7, 72 h
Procedure, shortened: (§1)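 Monolayer cultures were kept at 37 °C, 5% CO2 and plated on day 0 at 3 × 10^4 cells/mL (HCT 116, H460) or 5 × 10^4 cells/mL (MCF-7). Test agents were added in ten-fold dilutions (10−8 to 10−4 M) and incubated 72 h. Growth was read by MTT at 570 nm. GI50 is the concentration giving 50% inhibition. Two independent experiments were run, points at least in triplicate.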

LN-229 = assay: Anticancer screening, MTS cell proliferation assay, 72 h; settings: Homo sapiens, LN-229, 72 h
Procedure, shortened: (§2)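 Human solid-tumour lines were grown as monolayers in supplier-recommended media at 37 °C, 5% CO2. LN-229 was seeded at 375 and Capan-1 at 250 cells/well and incubated overnight. Cells were then exposed for 72 h to seven concentrations (100 to 6.4 × 10−3 µM). MTS reagent was added and absorbance read at 490 nm. Two independent experiments were run, each point at least in triplicate.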

K-562 = assay: Anticancer screening, MTS cell proliferation assay, 72 h; settings: Homo sapiens, K562, 72 h
Procedure, shortened: (§3)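 HL-60, K-562, Z-138 and DND-41 suspension cells were seeded at 2500–6000 cells/well directly into wells already containing test compound at seven concentrations (100 to 6.4 × 10−3 µM). After 72 h, MTS reagent was added and absorbance read at 490 nm. GI50 is the concentration giving 50% growth inhibition. Two independent experiments were run, each point at least in triplicate.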

H460 = assay: Anticancer screening, MTT assay, 72 h; settings: Homo sapiens, NCI-H460, 72 h
Procedure, shortened: as §1

DND-41 = assay: Anticancer screening, MTS cell proliferation assay, 72 h; settings: Homo sapiens, DND41, 72 h
Procedure, shortened: as §3

Capan-1 = assay: Anticancer screening, MTS cell proliferation assay, 72 h; settings: Homo sapiens, CAPAN-1, 72 h
Procedure, shortened: as §2

HL-60 = assay: Anticancer screening, MTS cell proliferation assay, 72 h; settings: Homo sapiens, HL-60, 72 h
Procedure, shortened: as §3

Z-138 = assay: as above; settings: Homo sapiens, Z-138, 72 h
Procedure, shortened: as §3

HCT 116 = assay: Anticancer screening, MTT assay, 72 h; settings: Homo sapiens, HCT-116, 72 h
Procedure, shortened: as §1

SMILES	GI50 (MCF-7)	GI50 (LN-229)	GI50 (K-562)	GI50 (H460)	GI50 (DND-41)	GI50 (Capan-1)	GI50 (HL-60)	GI50 (Z-138)	GI50 (HCT 116)
CCN(CC)CCCC(C)Nc1ccnc2cc(Cl)ccc12 (stereo not drawn) [CQ, chloroquine diphosphate, reference compound]	6 ± 1.8 µM	22 ± 2.8 µM	45 ± 0.7 µM	13 ± 0.8 µM	53.7 ± 6.9 µM	14.9 ± 1.5 µM	13 ± 0.2 µM	13.6 ± 0.6 µM	16 ± 3 µM
C=C(CC(=O)OC)C(=O)Nc1ccc(F)cc1 [Compound 2, Methyl 3-[(4-fluorophenyl)carbamoyl]but-3-enoate]	2 ± 0.1 µM	8 ± 0.6 µM	15.9 ± 1 µM	15 ± 1 µM	15.7 µM	2.8 ± 0.6 µM	9.3 ± 0.5 µM	8.4 ± 0.5 µM	4 ± 1 µM
C=C(CC(=O)OC)C(=O)Nc1cccc(C(F)(F)F)c1 [Compound 3, Methyl 3-{[3-(trifluoromethyl)phenyl]carbamoyl}but-3-enoate]	2 ± 0.4 µM	4.4 ± 0.1 µM	13.9 ± 0.6 µM	9 ± 2 µM	21.2 ± 4 µM	1.9 ± 0.3 µM	3.7 ± 0.1 µM	5.4 ± 0.1 µM	3 ± 1 µM
C=C(CC(=O)OC)C(=O)Nc1ccc(C(F)(F)F)cc1 [Compound 4, Methyl 3-{[4-(trifluoromethyl)phenyl]carbamoyl}but-3-enoate]	1 ± 0.3 µM	7.7 ± 0.2 µM	31.3 ± 3 µM	11 ± 3 µM	16.1 ± 0.4 µM	5.3 ± 0.5 µM	8 ± 0.8 µM	8.2 ± 0.4 µM	3 ± 1 µM
C=C(CC(=O)OC)C(=O)Nc1cc(OC)cc2cccnc12 [Compound 5, Methyl 3-[(6-methoxyquinolin-8-yl)carbamoyl]but-3-enoate]	10 ± 2.5 µM	6.2 ± 0.4 µM	31 ± 3.9 µM	8 ± 2 µM	25.5 ± 9.4 µM	6.3 ± 2.3 µM	10.1 ± 0.1 µM	6.1 ± 0.3 µM	12 ± 2 µM
C=C(CC(=O)OC)C(=O)Nc1cccnc1 [Compound 6, Methyl 3-[(pyridin-3-yl)carbamoyl]but-3-enoate]	3 ± 1 µM	10.2 ± 1 µM	49.9 ± 2.2 µM	18 ± 1 µM	26.3 ± 6.6 µM	8.9 ± 0.1 µM	13.1 ± 1 µM	10.9 µM	12 ± 2 µM
C=C(CC(=O)OC)C(=O)Nc1cncc(F)c1 [Compound 7, Methyl 3-[(5-fluoropyridin-3-yl)carbamoyl]but-3-enoate]	3 ± 1.1 µM	8.1 ± 0.3 µM	43.4 µM	16 ± 2 µM	21 ± 2.2 µM	6.8 ± 1.7 µM	10.6 ± 0.7 µM	9 ± 0.2 µM	7 ± 2 µM
C=C(CC(=O)OC)C(=O)NCc1cccnc1 [Compound 8, Methyl 3-{[(pyridin-3-yl)methyl]carbamoyl}but-3-enoate]	6 ± 1 µM	8.4 ± 0.1 µM	53.3 ± 2.7 µM	16 ± 2 µM	16.3 ± 0.1 µM	9.1 ± 0.7 µM	11 ± 0.3 µM	10.2 ± 0.3 µM	3 ± 1 µM
C=C(CC(=O)OC)C(=O)NCCc1cccnc1 [Compound 9, Methyl 3-{[2-(pyridin-3-yl)ethyl]carbamoyl}but-3-enoate]	2 ± 1 µM	6.2 ± 0.8 µM	34.5 ± 8.7 µM	15 ± 1 µM	18.5 ± 2.4 µM	5.9 ± 0.2 µM	9.6 ± 0.6 µM	5.6 ± 1.6 µM	4 ± 1 µM
